From PubChem BioAssay
NPY Y2 blocker: antagonists of human neuropeptide Y receptor Y2. NPY-Y2 expressing cells, antagonist mode. P49146. AID 793. hit rate 0.99% among 140,000. inhibition, % at 2.7 µM; in the data active means inhibition above about 17%;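 further: 0% = vehicle with agonist challenge and 100% = reference antagonist with challenge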
Target sequence (P49146 whole entry, looked up): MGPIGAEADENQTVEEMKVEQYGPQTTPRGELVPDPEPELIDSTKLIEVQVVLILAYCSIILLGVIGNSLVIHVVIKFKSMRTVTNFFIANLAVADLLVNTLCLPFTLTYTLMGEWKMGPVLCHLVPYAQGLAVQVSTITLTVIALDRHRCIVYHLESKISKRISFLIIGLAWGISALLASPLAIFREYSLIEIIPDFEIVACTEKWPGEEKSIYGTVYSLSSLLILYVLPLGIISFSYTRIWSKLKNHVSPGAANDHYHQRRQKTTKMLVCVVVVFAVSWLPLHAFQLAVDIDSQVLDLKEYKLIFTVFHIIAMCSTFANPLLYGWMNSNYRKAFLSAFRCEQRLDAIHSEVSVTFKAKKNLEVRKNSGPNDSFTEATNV
NPY2 pot ag: potentiates or activates human NPY-Y2 receptor. P49146. cells expressing NPY-Y2, potentiator/agonist read-out. activation, % at 3.6 µM. hit rate 0.45% among 220,000. AID 1359; in the data active means activation above about 27%;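 further: cells stimulated with NPY near EC25 plus isoproterenol at EC100; 0% = vehicle plus submaximal agonist and 100% = vehicle plus saturating agonist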
EP2 antag: blocks the human prostaglandin E2 receptor EP2; P43116; C6 glioma cells expressing human EP2, cAMP TR-FRET; cells stimulated with saturating PGE2; inhibition, % at 25 µM; hit rate 0.52% among 260,000;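 active means percent inhibition above 40 after rounding to a whole number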;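 further: rat C6 glioma host cells with rolipram phosphodiesterase inhibitor present; the protocol text gives 20 µM as final concentration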
NPY Y1 blocker: antagonists of human neuropeptide Y receptor Y1; P25929; HEK293-CNG Y1 cells, membrane potential fluorescence; NPY at EC95, then isoproterenol; inhibition, % at 3.6 µM; hit rate 1% among 200,000; AID 1040;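 active means inhibition above the campaign mean inhibition of all tested compounds plus 3 SD, cut at about 20% in these data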;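 further: 0% = DMSO wells given NPY plus isoproterenol and 100% = isoproterenol alone without NPY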
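Material: HEK293 Y1/CNG channel cell line | Also added: NPY (25 nM), isoproterenol (1 µM), Ro 20-1724 (25 µM) | Compound: One concentration, 3.6 µM, in 0.4% DMSO | Schedule: 3 h dye uptake, 1 h room-temperature compound, 45 min post-isoproterenol | Signal: Membrane-potential fluorescent dye readout | Read-out: % inhibition of NPY effect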
EP2 mod: modulators of human EP2 prostaglandin E2 receptor | P43116 | EP2-expressing cells, cAMP HTRF FRET, PGE2 co-stimulation | induction, % at 25 µM | hit rate 0.83% among 260,000 | AID 940;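 active means compounds whose cAMP rise, as percent of the full-agonist control response, exceeds 60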;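 further: rat C6 glioma line stably carrying human EP2 under a CMV promoter; the protocol text gives 20 µM as final concentration; 100% = response of wells given 1 µM PGE2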
NPY1 pot ag: potentiates or activates human NPY-Y1 receptor | P25929 | NPY-Y1 expressing cells, potentiator/agonist activation | activation, % at 3.6 µM | hit rate 0.37% among 220,000 | AID 1304; in the data active means activation above about 33%, passing the limit was not always enough;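 further: cells stimulated with NPY at EC10 then isoproterenol at EC100; 0% = low agonist plus stimulus and 100% = saturating agonist plus stimulus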
Active calls of the source: *; ! = not active in a repeat. Shown are actives, neighbours in structure and some others; about 2.8% of the full set was active somewhere.

CCOc1c(Br)cc(C(N)=O)cc1OCc1ccccc1 was read as NPY Y2 blocker 2, NPY2 pot ag 3, EP2 antag 14, NPY Y1 blocker 8, EP2 mod 62* and NPY1 pot ag 9.
Screening CC(C)OCCCNCc1cc2c(C(C)(C)C)nn(-c3ccc(F)cc3)c2[nH]c1=O returned EP2 antag 4 and EP2 mod -1.
For CCOC(=O)CSc1nnc(-c2ccccc2F)o1 the results were EP2 antag 8 and EP2 mod 21.
`Cc1ccc(Cl)cc1NC(=O)C(=O)N1CCCCC1` gave NPY2 pot ag -9, EP2 antag 2, NPY Y1 blocker 1, EP2 mod 15 and NPY1 pot ag -22.
Screening O=c1[nH]c2cc3c(cc2cc1CN(C1CCCC1)S(=O)(=O)c1ccc2c(c1)OCCO2)OCO3 returned EP2 antag 7 and EP2 mod 8.
Cc1cccc(OCC(O)Cn2c(C(C)C)nc3ccccc32)c1 (centres undefined) was read as EP2 antag 13 and EP2 mod -13.
For CCCN(CCC)C(=O)CSc1nc2ccccc2c(=O)n1C1CCCC1 the results were NPY Y2 blocker 25*, NPY2 pot ag 9, EP2 antag 14, NPY Y1 blocker 29*, EP2 mod 34 and NPY1 pot ag -22.
`CC(=O)Oc1ccc2c(c1)Oc1cc(OC(C)=O)ccc1C21OC(=O)c2ccccc21` gave NPY Y2 blocker 79*, NPY2 pot ag 17, EP2 antag 17, NPY Y1 blocker 32*, EP2 mod -15 and NPY1 pot ag -21.
Screening COc1ccc(-n2c(-c3ccc(Br)cc3)c[n+]3c2CCc2ccccc2-3)cc1 returned NPY Y2 blocker 25*, NPY2 pot ag -5, EP2 antag 4, NPY Y1 blocker 59*, EP2 mod 10 and NPY1 pot ag -98.
For CCN1CC=C2C(C#N)=C(N)C(C#N)(C#N)C(c3ccc(F)cc3)C2C1 (centres undefined) the results were EP2 antag 11 and EP2 mod -9.
For C[C@H]1C[C@@H]2[C@@H]3CCC4=CC(=O)C=C[C@@]4(C)[C@@]3(Cl)[C@H](Cl)C[C@@]2(C)[C@]1(O)C(=O)COP(=O)(O)O the results were EP2 antag 41* and EP2 mod 16.
For CC1=NN(C(=O)COc2cc(C)ccc2C(C)C)C(O)(c2ccccc2)C1 (centres undefined) the results were NPY2 pot ag 0, EP2 antag 3, EP2 mod 61* and NPY1 pot ag 11.
For O=c1[nH]c2cc3c(cc2cc1CN(Cc1cccnc1)S(=O)(=O)c1ccccc1F)OCO3 the results were EP2 antag 31 and EP2 mod -22.
Cc1ccc(NS(=O)(=O)c2cc(C(=O)NCc3ccccn3)ccc2Cl)cc1 was read as NPY Y2 blocker 3, NPY2 pot ag -5, EP2 antag 12, NPY Y1 blocker 3, EP2 mod -33 and NPY1 pot ag 5.
`CC(C)NC[C@H](O)c1ccc(O)c(O)c1` gave EP2 antag 11 and EP2 mod 76*!.
Screening Clc1ccc2c(c1)N(CCCN1CCCC13CCCCC3)c1ccccc1S2 returned EP2 antag 53* and EP2 mod -5.
Screening C=CCn1c(SCC(=O)c2cc(C)n(CCOC)c2C)nc2sc(C)c(C)c2c1=O returned NPY Y2 blocker 3, NPY2 pot ag -7, EP2 antag 42*, NPY Y1 blocker -3, EP2 mod -39 and NPY1 pot ag 26.
`COc1cccc(C(=O)NNC2=CC(=O)CC(C)(C)C2)c1` gave NPY Y2 blocker 2, NPY2 pot ag 2, EP2 antag 8, NPY Y1 blocker 1, EP2 mod -14 and NPY1 pot ag 4.
COC(=O)/C(=N/Nc1ccccc1)N1CCCc2ccccc21 was read as NPY Y2 blocker 22*, NPY2 pot ag -13, EP2 antag 6, NPY Y1 blocker 29*, EP2 mod 17 and NPY1 pot ag 6.
Screening COC(=O)CSc1nnc(-c2ccc(O)cc2)o1 returned EP2 antag 8 and EP2 mod -1.
Screening CN(C)S(=O)(=O)N1CCC(c2ccc(F)cc2)C(COc2ccc3c(c2)OCO3)C1 (centres undefined) returned NPY Y2 blocker 28*, NPY2 pot ag -21, EP2 antag 10, NPY Y1 blocker 44*, EP2 mod 13 and NPY1 pot ag -17.
For O=C(c1ccco1)N1CCC(O)(c2ccccc2)CC1 the results were EP2 antag 12 and EP2 mod -1.
For O=C(c1cccs1)N(Cc1ccco1)Cc1cc2cc3c(cc2[nH]c1=O)OCO3 the results were EP2 antag 12 and EP2 mod -17.
Screening CCOc1ccc(N(C(=O)c2ccco2)C(C(=O)NC2CCCC2)c2ccccc2)cc1 (centres undefined) returned EP2 antag 6 and EP2 mod 61*.
For S=c1[nH]nc(-c2cccs2)n1/N=C/c1cn(-c2ccccc2)nc1-c1cccs1 the results were NPY2 pot ag 2, EP2 antag 7, EP2 mod 86* and NPY1 pot ag 1.
`CSc1ccc(C=C2C(=O)NC(=O)NC2=O)cc1` gave EP2 antag 8 and EP2 mod -85.
`COc1ccc(N2CCN(C(=O)CSc3nnc(-c4cc5ccccc5cc4O)n3C)CC2)cc1` gave NPY Y2 blocker -1, NPY2 pot ag 92*, EP2 antag 5, NPY Y1 blocker 0, EP2 mod -22 and NPY1 pot ag 86*.
`Cc1ccnc(N=Cc2c(O)ccc3oc4c(c23)CCCC4)c1` gave NPY Y2 blocker -2, NPY2 pot ag 4, EP2 antag 13, NPY Y1 blocker -3, EP2 mod 62* and NPY1 pot ag 14.
For CC1=C(C#N)c2nc(N)c(C#N)c(C)c2/C1=C\c1cccc(Cl)c1 the results were EP2 antag 50* and EP2 mod -144.
For COc1cc2nc(SCc3ccc(F)cc3)n(Cc3cccs3)c(=N)c2cc1OC the results were NPY Y2 blocker -1, NPY2 pot ag 2, EP2 antag 9, NPY Y1 blocker 8, EP2 mod 5 and NPY1 pot ag 12.
`CC(C)Oc1cccc(C(=O)C2CCCN(Cc3cnn(C(C)C)c3)C2)c1` (centres undefined) gave NPY2 pot ag -10, EP2 antag 7, NPY Y1 blocker 4, EP2 mod -18 and NPY1 pot ag 1.
`Nc1nonc1C(=O)NCCNCc1c(OCc2ccccc2F)ccc2ccccc12` gave NPY Y2 blocker 50*, NPY2 pot ag -31, EP2 antag 6, NPY Y1 blocker 34*, EP2 mod -26 and NPY1 pot ag -69.
Screening Cc1ccn(CCNC(=O)CN2C(=O)COc3ccc(C(C)(C)C)cc32)n1 returned EP2 antag 9 and EP2 mod -26.
